From ChEMBL document CHEMBL3232926, “Design, synthesis and biological evaluation of novel aminomethyl-piperidones based DPP-IV inhibitors” (Bioorg Med Chem Lett, 2014)
The source made the active and inactive calls. No cut-off for these calls is given here.

Legend:
Mus musculus [1] = experiment: Antidiabetic activity in fed db/db hyperglycemic mouse model assessed as decrease in serum glucose AUC at 3 mg/kg, po measured up to 24 hrs by DPEC-GOD/POD method relative to vehicle-treated control; format: functional; design: scale not given: the % may be the effect or the level left
In short: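 Fed male-unspecified db/db mice dosed orally at 3 mg/kg, with blood taken at time points up to 24 h. Serum glucose measured promptly by the GOD/POD method on duplicate samples. Glucose AUC compared with vehicle control by two-way ANOVA with Bonferroni post test. Values are mean SEM.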

Cytochrome P450 2C9 = Cytochrome P450 2C9 (Homo sapiens, UniProt P11712); experiment: Inhibition of human CYP2C9 expressed in Escherichia coli using diclofenac as substrate up to 100 uM preincubated for 5 mins followed by NADPH addition measured after 20 mins by HPLC analysis; format: ADME
Sequence of Cytochrome P450 2C9 (P11712 whole entry): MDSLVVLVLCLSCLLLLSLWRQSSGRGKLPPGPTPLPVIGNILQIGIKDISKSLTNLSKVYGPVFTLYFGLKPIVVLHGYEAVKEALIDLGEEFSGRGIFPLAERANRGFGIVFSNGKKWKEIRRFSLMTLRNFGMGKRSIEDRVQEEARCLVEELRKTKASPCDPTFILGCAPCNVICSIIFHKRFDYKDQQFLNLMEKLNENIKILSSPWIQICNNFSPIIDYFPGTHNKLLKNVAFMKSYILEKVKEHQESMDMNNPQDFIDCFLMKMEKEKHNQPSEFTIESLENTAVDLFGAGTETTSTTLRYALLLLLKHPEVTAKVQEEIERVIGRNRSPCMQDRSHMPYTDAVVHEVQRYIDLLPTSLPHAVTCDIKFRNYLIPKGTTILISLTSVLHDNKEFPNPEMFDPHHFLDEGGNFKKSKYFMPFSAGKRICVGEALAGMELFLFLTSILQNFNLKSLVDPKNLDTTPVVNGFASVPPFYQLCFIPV

[2] = Oral bioavailability in C57BL/6J mouse at 3 mg/kg; format: ADME, organism-based; details: in vivo
In short: (§1)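 Single 3 mg/kg oral or iv dose to overnight-fasted male C57BL/6J mice (n = 6). Serial EDTA blood sampling at pre-dose and 0.15–48 h post-dose. Plasma separated at 4 °C, stored at -70 °C and analysed by LC–MS/MS on a C18 column. %F derived against iv AUC. Values are mean SD.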

Mus musculus [3] = experiment: Antidiabetic activity in overnight fasted C57BL/6J mouse assessed as decrease in serum glucose AUC at 3 mg/kg, po administered 0.5 hrs prior to glucose challenge measured up to 240 mins by DPEC-GOD/POD method relative to vehicle-treated control; format: functional; design: scale not given: the % may be the effect or the level left
In short: (§2)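 Male C57BL/6J mice fasted overnight with water ad libitum. Dosed orally at 3 mg/kg 0.5 h before the oral glucose load. Serum glucose read by the GOD/POD method at 15–240 min on duplicate samples, then 0–240 min AUC taken. Two-way ANOVA with Bonferroni post test against vehicle. Values are mean SEM.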

[4] = Elimination rate constant in C57BL/6J mouse at 3 mg/kg, po; format: ADME, organism-based; design: dose 3 mg/kg, route oral; details: in vivo; in short: as §1
[5] = Cmax in C57BL/6J mouse at 3 mg/kg, po; format: ADME, organism-based; design: dose 3 mg/kg, route oral; details: in vivo; in short: as §1
Cytochrome P450 3A4 = Cytochrome P450 3A4 (Homo sapiens, UniProt P08684); experiment: Inhibition of human CYP3A4 expressed in Escherichia coli using midazolam as substrate up to 100 uM preincubated for 5 mins followed by NADPH addition measured after 20 mins by HPLC analysis; format: ADME
Sequence of Cytochrome P450 3A4 (P08684 whole entry): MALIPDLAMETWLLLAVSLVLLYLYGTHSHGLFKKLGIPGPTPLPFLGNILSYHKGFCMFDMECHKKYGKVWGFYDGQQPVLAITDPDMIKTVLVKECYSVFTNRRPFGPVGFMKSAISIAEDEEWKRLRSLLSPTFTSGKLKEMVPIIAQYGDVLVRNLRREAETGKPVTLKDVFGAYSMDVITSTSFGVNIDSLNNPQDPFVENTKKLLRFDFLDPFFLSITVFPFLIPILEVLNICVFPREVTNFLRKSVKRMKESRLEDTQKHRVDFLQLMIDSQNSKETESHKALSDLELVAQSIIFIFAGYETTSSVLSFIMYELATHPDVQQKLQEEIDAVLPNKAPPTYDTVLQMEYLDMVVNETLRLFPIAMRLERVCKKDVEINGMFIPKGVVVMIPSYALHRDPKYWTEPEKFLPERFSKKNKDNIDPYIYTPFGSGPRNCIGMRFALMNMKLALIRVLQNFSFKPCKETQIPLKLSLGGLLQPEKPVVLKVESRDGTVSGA

Cytochrome P450 2C8 = target: T1, Cytochrome P450 2C8 (Homo sapiens, UniProt P10632); experiment: Inhibition of human CYP2C8 expressed in Escherichia coli using paclitaxel as substrate up to 100 uM preincubated for 5 mins followed by NADPH addition measured after 20 mins by HPLC analysis; format: ADME
T1 sequence (P10632 whole entry): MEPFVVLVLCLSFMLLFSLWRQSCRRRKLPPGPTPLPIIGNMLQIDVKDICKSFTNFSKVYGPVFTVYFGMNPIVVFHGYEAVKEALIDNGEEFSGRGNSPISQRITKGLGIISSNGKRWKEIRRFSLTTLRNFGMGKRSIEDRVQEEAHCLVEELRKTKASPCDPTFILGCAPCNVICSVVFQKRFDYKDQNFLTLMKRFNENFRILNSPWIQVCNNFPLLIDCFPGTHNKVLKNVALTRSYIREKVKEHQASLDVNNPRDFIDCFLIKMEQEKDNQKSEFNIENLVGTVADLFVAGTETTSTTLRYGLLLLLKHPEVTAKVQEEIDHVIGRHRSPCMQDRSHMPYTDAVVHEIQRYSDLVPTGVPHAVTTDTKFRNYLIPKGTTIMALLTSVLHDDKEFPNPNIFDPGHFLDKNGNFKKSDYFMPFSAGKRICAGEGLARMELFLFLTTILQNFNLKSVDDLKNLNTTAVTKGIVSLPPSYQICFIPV

[6] = AUC (0 to infinity) in C57BL/6J mouse at 3 mg/kg, po; format: ADME, organism-based; design: time infinity, dose 3 mg/kg, route oral; details: plasma; in short: as §1
Cytochrome P450 2D6 = Cytochrome P450 2D6 (Homo sapiens, UniProt P10635); experiment: Inhibition of human CYP2D6 expressed in Escherichia coli using bufuralol as substrate up to 100 uM preincubated for 5 mins followed by NADPH addition measured after 20 mins by HPLC analysis; format: ADME
Sequence of Cytochrome P450 2D6 (P10635 whole entry): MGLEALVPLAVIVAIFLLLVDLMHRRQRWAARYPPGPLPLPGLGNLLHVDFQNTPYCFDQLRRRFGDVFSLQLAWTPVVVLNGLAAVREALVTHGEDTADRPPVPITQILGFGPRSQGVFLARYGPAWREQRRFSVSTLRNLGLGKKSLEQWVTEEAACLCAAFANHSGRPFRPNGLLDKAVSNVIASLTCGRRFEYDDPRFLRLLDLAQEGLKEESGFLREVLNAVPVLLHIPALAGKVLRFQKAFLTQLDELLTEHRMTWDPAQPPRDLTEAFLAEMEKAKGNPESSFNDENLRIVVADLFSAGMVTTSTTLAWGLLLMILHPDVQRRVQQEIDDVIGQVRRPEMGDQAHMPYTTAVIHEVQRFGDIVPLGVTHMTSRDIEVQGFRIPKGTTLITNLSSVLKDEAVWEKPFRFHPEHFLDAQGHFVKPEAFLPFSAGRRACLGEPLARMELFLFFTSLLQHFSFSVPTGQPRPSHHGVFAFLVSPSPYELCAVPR

Cytochrome P450 2C19 = Cytochrome P450 2C19 (Homo sapiens, UniProt P33261); experiment: Inhibition of human CYP2C19 expressed in Escherichia coli using S-mephenytoin as substrate up to 100 uM preincubated for 5 mins followed by NADPH addition measured after 20 mins by HPLC analysis; format: ADME
Sequence of Cytochrome P450 2C19 (P33261 whole entry): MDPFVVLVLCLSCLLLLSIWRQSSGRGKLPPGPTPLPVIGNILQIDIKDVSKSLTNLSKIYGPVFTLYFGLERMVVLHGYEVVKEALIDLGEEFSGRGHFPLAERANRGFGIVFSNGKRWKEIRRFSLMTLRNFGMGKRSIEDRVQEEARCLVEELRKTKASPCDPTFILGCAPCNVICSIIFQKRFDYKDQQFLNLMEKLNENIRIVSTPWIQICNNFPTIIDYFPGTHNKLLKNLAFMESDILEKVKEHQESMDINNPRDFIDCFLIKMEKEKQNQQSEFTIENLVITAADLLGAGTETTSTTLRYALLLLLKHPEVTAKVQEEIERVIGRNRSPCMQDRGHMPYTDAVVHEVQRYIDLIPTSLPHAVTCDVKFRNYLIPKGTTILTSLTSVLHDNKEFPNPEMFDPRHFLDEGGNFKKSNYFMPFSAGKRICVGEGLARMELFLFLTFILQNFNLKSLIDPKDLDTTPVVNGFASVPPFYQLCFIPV

[7] = Half life in C57BL/6J mouse at 3 mg/kg, po; format: ADME, organism-based; design: dose 3 mg/kg, route oral; details: in vivo; in short: as §1
Cytochrome P450 1A2 = target: T2, Cytochrome P450 1A2 (Homo sapiens, UniProt P05177); experiment: Inhibition of human CYP1A2 expressed in Escherichia coli using ethoxyresorufin as substrate up to 100 uM preincubated for 5 mins followed by NADPH addition measured after 20 mins by HPLC analysis; format: ADME
T2 sequence (P05177 whole entry): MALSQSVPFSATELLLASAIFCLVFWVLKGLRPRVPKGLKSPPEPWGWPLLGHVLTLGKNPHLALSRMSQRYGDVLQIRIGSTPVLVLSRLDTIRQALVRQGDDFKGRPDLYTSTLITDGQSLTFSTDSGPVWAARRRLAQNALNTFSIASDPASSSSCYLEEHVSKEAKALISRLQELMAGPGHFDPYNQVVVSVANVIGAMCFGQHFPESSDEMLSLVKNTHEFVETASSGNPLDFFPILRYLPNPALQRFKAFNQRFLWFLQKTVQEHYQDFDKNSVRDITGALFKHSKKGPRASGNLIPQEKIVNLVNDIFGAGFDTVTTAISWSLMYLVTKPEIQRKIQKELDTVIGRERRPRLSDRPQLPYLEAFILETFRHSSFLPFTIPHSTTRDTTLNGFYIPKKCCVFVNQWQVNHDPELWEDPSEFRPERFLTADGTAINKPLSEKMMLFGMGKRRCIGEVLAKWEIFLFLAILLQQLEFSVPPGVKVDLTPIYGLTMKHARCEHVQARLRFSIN

[8] = AUC in C57BL/6J mouse at 3 mg/kg, iv; format: ADME, organism-based; design: dose 3 mg/kg, route intravenous; details: plasma; in short: as §1
Mus musculus [9] = experiment: Antidiabetic activity in fed db/db hyperglycemic mouse model assessed as decrease in serum glucose AUC at 3 mg/kg, po measured up to 2 hrs by DPEC-GOD/POD method relative to vehicle-treated control; format: functional; design: scale not given: the % may be the effect or the level left
[10] = Tmax in C57BL/6J mouse at 3 mg/kg, po; format: ADME, organism-based; design: dose 3 mg/kg, route oral; details: in vivo; in short: as §1
Mus musculus [11] = experiment: Antidiabetic activity in overnight fasted C57BL/6J mouse assessed as decrease in serum glucose level at 3 mg/kg, po administered 0.5 hrs prior to glucose challenge measured at 30 to 60 mins by DPEC-GOD/POD method; format: functional, organism-based; design: dose 3 mg/kg; in short: as §2

| Structure (SMILES) | Activity (Mus musculus [1]) [%] | inhibition (INH) (Cytochrome P450 2C9) | bioavailability [2] [%] | Activity (Mus musculus [3]) [%] | k el [4] [s⁻¹] | Cmax [5] [ng/mL] | inhibition (INH) (Cytochrome P450 3A4) | inhibition (INH) (Cytochrome P450 2C8) | AUC(0-inf) [6] [ng·h/mL] | inhibition (INH) (Cytochrome P450 2D6) | inhibition (INH) (Cytochrome P450 2C19) | half-life [7] [min] | inhibition (INH) (Cytochrome P450 1A2) | AUC [8] [ng·h/mL] | Activity (Mus musculus [9]) [%] | Tmax [10] [min] | Activity (Mus musculus [11]) |
| --- | --- | --- | --- | --- | --- | --- | --- | --- | --- | --- | --- | --- | --- | --- | --- | --- | --- |
| NC[C@H]1CN(CCc2ccc3c(c2)OCO3)C(=O)C[C@@H]1c1cc(F)ccc1F | 20.62 | Not Active | 79.5 | 38.9 | 3.33e-05 | 420 | Not Active | Not Active | 1010 | Not Active | Not Active | 539 | Not Active | 1270 | 38.29 | 16.8 | – |
| N[C@@H](CC(=O)N1CCn2c(nnc2C(F)(F)F)C1)Cc1cc(F)c(F)cc1F [SITAGLIPTIN] | 1.48 | – | 75.7 | 17.9 | 0.000233 | 310 | – | – | 560 | – | – | 93.6 | – | 740 | 20.8 | 13.2 | Active |
